According to ChEMBL document CHEMBL1138267, “Identification of phosphinate dipeptide analog inhibitors directed against the Plasmodium falciparum M17 leucine aminopeptidase as lead antimalarial compounds” (J Med Chem, 2007):

What was measured:
Plasmodium falciparum [1] = assay: Antimalarial activity after 48 hrs against multidrug-resistant Plasmodium falciparum Dd2 by [3H]hypoxanthine uptake; type: functional, organism-based
Plasmodium falciparum [2] = assay: Antimalarial activity after 48 hrs against Plasmodium falciparum D10 by [3H]hypoxanthine uptake; type: functional, organism-based
Plasmodium falciparum [3] = assay: Antimalarial activity after 48 hrs against drug-sensitive Plasmodium falciparum 3D7 by [3H]hypoxanthine uptake; type: functional, organism-based
[4] = Inhibition of Plasmodium falciparum recombinant M17 LAP
Summary of the method: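 His-tagged PfLAP expressed in baculovirus-infected Sf9 cells and Ni-agarose purified. The enzyme was Co2+-activated (1 mM CoCl2, 50 mM Tris-HCl pH 8.0, 20 min) and H-Leu-NHMec hydrolysis was read at ex 370/em 460 nm, 37 °C. Ki came from Dixon plots of initial rates (26 nM enzyme, 2.5–100 µM substrate, 2.44–78.13 nM inhibitor). For time-dependent binding, Ki* came from steady-state progress curves (2 µM substrate, 19.53–312.5 nM).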

Plasmodium chabaudi [5] = assay: Antimalarial activity against Plasmodium chabaudi chabaudi in C57BL/6J mice (Mus musculus) assessed as parasitemia on day 14 at 0.1 mg, intraperitoneally for 4 days; type: functional
Mus musculus [6] = assay: Toxicity in Plasmodium chabaudi chabaudi infected C57BL/6J mice (Mus musculus) at 2 mg, intraperitoneally twice daily after 7 days; type: organism-based; settings: in vivo, ip, 168 h
Mus musculus [7] = assay: Toxicity in Plasmodium chabaudi chabaudi infected C57BL/6J mice (Mus musculus) at 0.1 mg, intraperitoneally twice daily after 4 days; type: organism-based; settings: in vivo, ip, 96 h
Plasmodium chabaudi [8] = assay: Antimalarial activity against Plasmodium chabaudi chabaudi in C57BL/6J mice (Mus musculus) assessed as parasitemia on day 11 at 2 mg, intraperitoneally twice daily for 7 days; type: functional
Plasmodium chabaudi [9] = assay: Antimalarial activity against Plasmodium chabaudi chabaudi in C57BL/6J mice (Mus musculus) assessed as reduction of parasitemia on day 11 at 2 mg, intraperitoneally twice daily for 7 days relative to control; type: functional; design: scale not given: the % may be the effect or the level left
Plasmodium chabaudi [10] = assay: Antimalarial activity against Plasmodium chabaudi chabaudi in C57BL/6J mice (Mus musculus) assessed as parasitemia on day 8 at 2 mg, intraperitoneally twice daily for 7 days; type: functional

SMILES	IC50 (Plasmodium falciparum [1]) [µM]	IC50 (Plasmodium falciparum [2]) [µM]	IC50 (Plasmodium falciparum [3]) [µM]	Ki [4] [µM]	Activity (Plasmodium chabaudi [5]) [%]	Activity (Mus musculus [6])	Activity (Mus musculus [7])	Activity (Plasmodium chabaudi [8]) [%]	Activity (Plasmodium chabaudi [9]) [%]	Activity (Plasmodium chabaudi [10]) [%]
N[C@H](CCc1ccccc1)P(=O)(O)CCC(=O)O	> 100	> 100	> 100	0.525						
N[C@H](CCc1ccccc1)P(=O)(O)C[C@@H](Cc1ccc(O)cc1)C(=O)O	13	47	19	0.0104						
CCN(CC)CCCC(C)Nc1ccnc2cc(Cl)ccc12 (stereo not given) [CHLOROQUINE]					6.9	Non-toxic	Non-toxic			
CC(C)C[C@H](CP(=O)(O)[C@H](N)CC(C)C)C(=O)O	> 100	> 100	> 100	0.0973						
N[C@H](CCc1ccccc1)P(=O)(O)C[C@@H](Cc1ccccc1)C(=O)O	20	46	24	0.0132		Non-toxic	Non-toxic	3.6	92	
CC(C)C[C@H](NC(=O)[C@@H](O)[C@H](N)Cc1ccccc1)C(=O)O.Cl [BESTATIN HYDROCHLORIDE]	12	11	8	0.025		Non-toxic	Non-toxic			29.7
